Measurements reported in ChEMBL document CHEMBL1154100, “Tetrahydroisoquinolines as dopaminergic ligands: 1-Butyl-7-chloro-6-hydroxy-tetrahydroisoquinoline, a new compound with antidepressant-like activity in mice” (Bioorg Med Chem, 2009).
Activity calls are given as the source filed them. No cut-off for these calls is given here.

Columns and labels:
[1] = molecular target: Sodium-dependent dopamine transporter (Rattus norvegicus) (UniProt P23977); experiment: Inhibition of DAT in Wistar rat striatal synaptosomes at 100 uM by [3H]dopamine uptake assay; type: subcellular; conditions: Brain
In short: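 Synaptosomes were prepared from female Wistar rat striatum at 0–4 °C. Tissue was homogenized in 0.32 M sucrose, spun twice at 1000g for 10 min, and the pooled supernatants were spun at 16,000g for 30 min. The pellet was taken up in Krebs medium (pH 7.6, with glucose). Samples were preincubated for 10 min at 37 °C with pargyline, then given 0.5 nM final [³H]dopamine for 10 min. Uptake was stopped by ice-cold dilution and rapid fiberglass filtration.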

D(1A) dopamine receptor = D(1A) dopamine receptor (Rattus norvegicus, UniProt P18901); experiment: Displacement of [3H]SCH23390 from dopamine D1 receptor in Wistar rat striatal membrane by liquid scintillation counting; type: cell membranes, Striatum
In short: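 Female Wistar rat striatum homogenized in 50 mM Tris-HCl pH 7.4, then washed twice at 49,000g. Membranes were resuspended in Tris-ions buffer (NaCl, CaCl2, KCl, MgCl2, 0.1% ascorbate). [3H]-SCH23390 displacement was read by filtration and scintillation counting. Ki was derived using KD 0.36 nM; 3–6 independent runs in duplicate, mean SEM.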

Rattus norvegicus = organism: Rattus norvegicus; experiment: Selectivity for Wistar rat dopamine D2 receptor over Wistar rat dopamine D1 receptor
D(2) dopamine receptor = D(2) dopamine receptor (Rattus norvegicus, UniProt P61169); experiment: Displacement of [3H]raclopride from dopamine D2 receptor in Wistar rat striatal membrane by liquid scintillation counting; type: cell membranes, Striatum
In short: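 Striata from female Wistar rats (200–220 g) were homogenized in 50 mM Tris-HCl (pH 7.4) and centrifuged twice at 49,000g for 15 min at 4 °C. Membranes were resuspended in Tris buffer containing 120 mM NaCl, 2 mM CaCl₂, 5 mM KCl, 1 mM MgCl₂ and 0.1% ascorbic acid (pH 7.4). Samples were filtered, washed with cold buffer and counted by scintillation. Ki was derived using a [³H]raclopride KD of 1,25 nM, from 3–6 determinations run in duplicate.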

D(2) dopamine receptor, sequence (P61169 whole entry): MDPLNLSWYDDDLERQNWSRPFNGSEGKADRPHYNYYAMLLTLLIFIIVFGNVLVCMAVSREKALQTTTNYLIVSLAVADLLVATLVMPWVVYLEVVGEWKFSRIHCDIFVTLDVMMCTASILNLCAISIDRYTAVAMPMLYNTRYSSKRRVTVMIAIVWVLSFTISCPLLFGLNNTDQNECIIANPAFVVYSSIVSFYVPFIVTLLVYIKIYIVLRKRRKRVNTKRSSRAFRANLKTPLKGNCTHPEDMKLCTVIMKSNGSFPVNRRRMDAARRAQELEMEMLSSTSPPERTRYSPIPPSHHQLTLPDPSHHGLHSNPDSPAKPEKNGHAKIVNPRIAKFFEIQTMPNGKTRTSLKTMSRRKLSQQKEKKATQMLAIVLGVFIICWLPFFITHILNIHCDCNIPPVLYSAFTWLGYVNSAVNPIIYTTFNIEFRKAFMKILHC
D(1A) dopamine receptor, sequence (P18901 whole entry): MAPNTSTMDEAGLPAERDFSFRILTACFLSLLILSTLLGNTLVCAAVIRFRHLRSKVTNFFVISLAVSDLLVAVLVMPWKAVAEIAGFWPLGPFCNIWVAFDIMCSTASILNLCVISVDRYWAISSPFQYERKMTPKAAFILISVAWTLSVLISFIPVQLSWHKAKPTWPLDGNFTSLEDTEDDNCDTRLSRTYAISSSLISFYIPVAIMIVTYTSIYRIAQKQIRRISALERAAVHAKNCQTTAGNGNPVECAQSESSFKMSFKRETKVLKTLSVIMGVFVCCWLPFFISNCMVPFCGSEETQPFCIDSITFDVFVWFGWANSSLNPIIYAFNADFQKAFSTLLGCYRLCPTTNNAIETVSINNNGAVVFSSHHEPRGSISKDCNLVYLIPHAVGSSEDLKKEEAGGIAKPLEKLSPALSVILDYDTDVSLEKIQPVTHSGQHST
Sodium-dependent dopamine transporter (Rattus norvegicus), sequence (P23977 whole entry): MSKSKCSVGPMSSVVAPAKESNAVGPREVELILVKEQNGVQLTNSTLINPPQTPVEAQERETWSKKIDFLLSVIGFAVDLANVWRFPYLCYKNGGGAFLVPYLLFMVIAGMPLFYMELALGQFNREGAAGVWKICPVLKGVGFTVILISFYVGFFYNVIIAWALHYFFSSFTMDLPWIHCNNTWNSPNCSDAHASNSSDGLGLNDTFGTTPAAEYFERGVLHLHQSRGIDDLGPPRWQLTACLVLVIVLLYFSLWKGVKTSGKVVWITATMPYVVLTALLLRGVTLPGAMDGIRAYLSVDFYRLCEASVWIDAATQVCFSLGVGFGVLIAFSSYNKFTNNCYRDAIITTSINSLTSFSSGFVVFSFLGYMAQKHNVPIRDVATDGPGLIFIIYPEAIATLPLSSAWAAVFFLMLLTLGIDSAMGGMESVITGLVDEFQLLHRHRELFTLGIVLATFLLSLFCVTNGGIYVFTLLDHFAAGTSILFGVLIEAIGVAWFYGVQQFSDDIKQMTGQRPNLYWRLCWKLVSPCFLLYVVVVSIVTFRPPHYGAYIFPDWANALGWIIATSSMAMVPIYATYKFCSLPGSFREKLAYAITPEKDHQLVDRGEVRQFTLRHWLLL

Row | Compound | Activity [1] | Ki (D(1A) dopamine receptor) [µM] | fold change (FC) (Rattus norvegicus) | Ki (D(2) dopamine receptor; read-out: Ki) [µM] | Ki (D(2) dopamine receptor; read-out: pKi (converted)) [µM]
1 | CCCCC1NCCc2cc(Cl)c(O)cc21 (stereo not drawn) | inactive | 1.21 | 17 | 0.091 | 
2 | CN1CCc2cc(Cl)c(O)cc2C1c1ccccc1 (stereo not drawn) | inactive | 0.0403 | 0.07 |  | 0.504
3 | COc1cc2c(cc1Cl)CCNC2c1ccccc1 (stereo not drawn) | inactive | 6 | 1.2 |  | 6.14
4 | O=C(CCCN1CCC(O)(c2ccc(Cl)cc2)CC1)c1ccc(F)cc1 |  |  | 20 |  | 
